Results as given in ChEMBL document CHEMBL1123248, “Chiral DNA gyrase inhibitors. 1. Synthesis and antimicrobial activity of the enantiomers of 6-fluoro-7-(1-piperazinyl)-1-(2'-trans-phenyl-1'-cyclopropyl)-1, 4-dihydro-4-oxoquinoline-3-carboxylic acid” (1986).
≈ marks a conversion by molar mass, not a printed value.

Columns and labels:
Format in all cases: functional
Escherichia coli [1] = test: (§1) The compound was tested for its antimicrobial activity against Escherichia coli juhl (Ec) strain.
In short: (§2)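 MIC by twofold serial agar dilution in brain-heart infusion agar.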

Klebsiella aerogenes [2] = test: The compound was tested for its antimicrobial activity against Enterobacter aerogenes ATCC 13048 (Ea) strain.; in short: as §2
Pseudomonas aeruginosa [3] = test: The compound was tested evaluated for its antimicrobial activity against Pseudomonas aeruginosa A5007 (Pa(5)) strain.
In short: (§3)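 MICs were determined by twofold agar dilution on brain-heart infusion agar.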

[4] = system: Staphylococcus epidermidis; test: The compound was tested for its antimicrobial activity against Staphylococcus epidermidis 3519 (Se) strain.; in short: as §2
Streptococcus pyogenes [5] = test: The compound was tested for its antimicrobial activity against Streptococcus pyogenes 930 (Sp) strain.; in short: as §2
Staphylococcus aureus [6] = test: The compound was tested for its antimicrobial activity against Staphylococcus aureus CMX 68613 (Sa) strain.; in short: as §2
Enterococcus faecium [7] = test: The compound was tested for its antimicrobial activity against Streptococcus faecium ATCC 8043 (Sf) strain.; in short: as §2
Acinetobacter [8] = test: The compound was tested for its antimicrobial activity against Acinetobacter sp. CMX 669 (A) strain.; in short: as §2
Pseudomonas aeruginosa [9] = test: The compound was tested evaluated for its antimicrobial activity against Pseudomonas aeruginosa ( Pa(K)) strain.; in short: as §2
Staphylococcus aureus [10] = test: The compound was tested for its antimicrobial activity against Staphylococcus aureus ATCC 6538P (Sa(A)) strain; in short: as §3
Escherichia coli [11] = test: The compound was tested for its antimicrobial activity against Escherichia coli juhl (Ec) strain; in short: as §3
Escherichia coli [12] = test: The compound was tested for inhibition constant against DNA gyrase isolated from Escherichia coli
Klebsiella pneumoniae [13] = test: microbe, parasite or virus in culture
Micrococcus luteus [14] = test: The compound was tested for inhibition constant against DNA gyrase isolated from micrococcus luteus
Pseudomonas aeruginosa [15] = test: The compound was tested evaluated for its antimicrobial activity against Pseudomonas aeruginosa ( Pa(K)) strain; in short: as §3
Streptococcus pyogenes [16] = test: The compound was tested for its antimicrobial activity against Streptococcus pyogenes 930 (Sp) strain; in short: as §3
Staphylococcus aureus [17] = test: The compound was tested for its antimicrobial activity against Staphylococcus aureus CMX 68613 (Sa) strain; in short: as §3
Enterococcus faecium [18] = test: The compound was tested for its antimicrobial activity against Streptococcus faecium ATCC 8043 (Sf) strain; in short: as §3
Klebsiella aerogenes [19] = test: The compound was tested for its antimicrobial activity against Enterobacter aerogenes ATCC 13048 (Ea) strain; in short: as §3
Acinetobacter [20] = test: The compound was tested for its antimicrobial activity against Acinetobacter sp. CMX 669 (A) strain; in short: as §3
Klebsiella pneumoniae [21] = test: The compound was tested for its antimicrobial activity against Klebsiella pneumoniae 8045 (Kp) strain; in short: as §3
Pseudomonas aeruginosa [22] = test: The compound was tested evaluated for its antimicrobial activity against Pseudomonas aeruginosa A5007 (Pa(5)) strain; in short: as §2
[23] = system: Staphylococcus epidermidis; test: (§4) The compound was tested for its antimicrobial activity against Staphylococcus epidermidis 3519 (Se) strain; in short: as §3
Micrococcus luteus [24] = test: The compound was tested for its antimicrobial activity against Micrococcus luteus (MI) strain; in short: as §3
[25] = system: Staphylococcus epidermidis; test: as §4; in short: as §2; remark: listed apart in the source
Escherichia coli [26] = test: as §1; in short: as §3; remark: listed apart in the source
[27] = Staphylococcus aureus, ATCC 6538P, read-out: MIC
[28] = Escherichia coli, read-out: MIC
[29] = Pseudomonas aeruginosa, read-out: MIC
[30] = Streptococcus pyogenes, read-out: MIC
[31] = Staphylococcus aureus, read-out: MIC
[32] = Enterococcus faecium, ATCC 8043, read-out: MIC
[33] = Klebsiella aerogenes, ATCC 13048, read-out: MIC

| MIC (Pseudomonas aeruginosa [3]) [µg/mL] | MIC (Acinetobacter [20]) [µg/mL] | MIC (Klebsiella pneumoniae [21]) [µg/mL] | MIC (Micrococcus luteus [24]) [µg/mL] | Compound | MIC (Klebsiella aerogenes [2]) [µg/mL] | MIC [4] [µg/mL] | MIC (Staphylococcus aureus [6]) [µg/mL] | MIC (Staphylococcus aureus [10]; [27]) [µg/mL] | MIC (Escherichia coli [11]; [28]) [µg/mL] | Ki (Escherichia coli [12]; Escherichia coli) [µg/mL] | Ki (Micrococcus luteus [14]) [µg/mL] | MIC (Pseudomonas aeruginosa [15]; [29]) [µg/mL] | MIC (Streptococcus pyogenes [16]; [30]) [µg/mL] | MIC (Staphylococcus aureus [17]; [31]) [µg/mL] | MIC (Enterococcus faecium [18]; [32]) [µg/mL] | MIC (Klebsiella aerogenes [19]; [33]) [µg/mL] | MIC (Pseudomonas aeruginosa [22]) [µg/mL] | MIC [23] [µg/mL] | Ki (Micrococcus luteus [14]; Micrococcus luteus) [µg/mL] | MIC [25] [µg/mL] | other results |
| --- | --- | --- | --- | --- | --- | --- | --- | --- | --- | --- | --- | --- | --- | --- | --- | --- | --- | --- | --- | --- | --- |
| > 100 | 100 (≈ 245 µM) |  |  | O=C(O)c1cn(C2C[C@H]2c2ccccc2)c2cc(N3CCNCC3)c(F)cc2c1=O (stereo in doubt; 5) |  | 3.1 (≈ 7.61 µM) |  | 3.1 (≈ 7.61 µM) | 50 (≈ 123 µM) | 14.2 (≈ 34.9 µM) | 38 (≈ 93.3 µM) | 100 (≈ 245 µM) | 3.1 (≈ 7.61 µM) | 3.1 (≈ 7.61 µM) | 6.2 (≈ 15.2 µM) | 50 (≈ 123 µM) |  |  |  |  | MIC (Klebsiella pneumoniae [13]): 12.5 µg/mL (≈ 30.7 µM); MIC (Pseudomonas aeruginosa [15]): 100 µg/mL (≈ 245 µM) |
|  | 25 (≈ 61.4 µM) | 6.2 (≈ 15.2 µM) | 0.39 (≈ 0.957 µM) | O=C(O)c1cn(C2C[C@H]2c2ccccc2)c2cc(N3CCNCC3)c(F)cc2c1=O (stereo in doubt; 14) |  |  |  |  |  |  | 13.7 (≈ 33.6 µM) |  |  |  |  |  | > 100 | 1.56 (≈ 3.83 µM) |  |  | MIC (Escherichia coli [11]): 25 µg/mL (≈ 61.4 µM); Ki (Escherichia coli [12]): 15.2 µg/mL (≈ 37.3 µM); MIC (Streptococcus pyogenes [16]): 1.56 µg/mL (≈ 3.83 µM); MIC (Staphylococcus aureus [17]): 1.56 µg/mL (≈ 3.83 µM); MIC (Enterococcus faecium [18]): 3.1 µg/mL (≈ 7.61 µM); MIC (Staphylococcus aureus [10]): 1.56 µg/mL (≈ 3.83 µM); MIC (Klebsiella aerogenes [19]): 50 µg/mL (≈ 123 µM) |
| > 50 | 6.2 (≈ 15.2 µM) | 3.1 (≈ 7.61 µM) | 0.39 (≈ 0.957 µM) | O=C(O)c1cn(C2C[C@@H]2c2ccccc2)c2cc(N3CCNCC3)c(F)cc2c1=O (stereo partly specified) | 12.5 (≈ 30.7 µM) |  | 0.78 (≈ 1.91 µM) | 0.78 (≈ 1.91 µM) |  | 12.1 (≈ 29.7 µM) |  | 100 (≈ 245 µM) | 0.78 (≈ 1.91 µM) |  | 1.56 (≈ 3.83 µM) |  |  |  | 9.6 (≈ 23.6 µM) | 1.56 (≈ 3.83 µM) | MIC (Escherichia coli [26]): 12.5 µg/mL (≈ 30.7 µM) |

| Compound | MIC (Pseudomonas aeruginosa [3]) [µg/mL] | MIC (Acinetobacter [20]) [µg/mL] | MIC (Klebsiella pneumoniae [21]) [µg/mL] | MIC (Micrococcus luteus [24]) [µg/mL] | MIC (Klebsiella aerogenes [2]) [µg/mL] | MIC [4] [µg/mL] | MIC (Staphylococcus aureus [6]) [µg/mL] | MIC (Staphylococcus aureus [10]; [27]) [µg/mL] | MIC (Escherichia coli [11]; [28]) [µg/mL] | Ki (Escherichia coli [12]; Escherichia coli) [µg/mL] | Ki (Micrococcus luteus [14]) [µg/mL] | MIC (Pseudomonas aeruginosa [15]; [29]) [µg/mL] | MIC (Streptococcus pyogenes [16]; [30]) [µg/mL] | MIC (Staphylococcus aureus [17]; [31]) [µg/mL] | MIC (Enterococcus faecium [18]; [32]) [µg/mL] | MIC (Klebsiella aerogenes [19]; [33]) [µg/mL] | MIC (Pseudomonas aeruginosa [22]) [µg/mL] | MIC [23] [µg/mL] | Ki (Micrococcus luteus [14]; Micrococcus luteus) [µg/mL] | MIC [25] [µg/mL] | other results |
| --- | --- | --- | --- | --- | --- | --- | --- | --- | --- | --- | --- | --- | --- | --- | --- | --- | --- | --- | --- | --- | --- |
| O=C(O)c1cn(-c2ccccc2)c2cc(N3CCNCC3)c(F)cc2c1=O | 0.78 (≈ 2.12 µM) |  |  |  | 0.39 (≈ 1.06 µM) | 1.56 (≈ 4.25 µM) | 0.39 (≈ 1.06 µM) | 0.39 (≈ 1.06 µM) |  |  |  |  |  |  |  |  |  |  |  |  | MIC (Escherichia coli [1]): 0.2 µg/mL (≈ 0.544 µM); MIC (Streptococcus pyogenes [5]): 1.56 µg/mL (≈ 4.25 µM); MIC (Enterococcus faecium [7]): 12.5 µg/mL (≈ 34 µM); MIC (Acinetobacter [8]): 0.78 µg/mL (≈ 2.12 µM); MIC (Pseudomonas aeruginosa [9]): 1.56 µg/mL (≈ 4.25 µM) |
| O=C(O)c1cn(C2CC2)c2cc(N3CCNCC3)c(F)cc2c1=O [CIPROFLOXACIN] |  | 3.1 (≈ 9.36 µM) |  | 1.56 (≈ 4.71 µM) |  |  |  | 0.2 (≈ 0.604 µM) |  | 0.9 (≈ 2.72 µM) |  | 0.05 (≈ 0.151 µM) | 0.39 (≈ 1.18 µM) | 0.2 (≈ 0.604 µM) | 0.39 (≈ 1.18 µM) | 0.05 (≈ 0.151 µM) | 0.1 (≈ 0.302 µM) | 0.2 (≈ 0.604 µM) | 38 (≈ 115 µM) |  |  |
| CCn1cc(C(=O)O)c(=O)c2cc(F)c(N3CCNCC3)cc21 [NORFLOXACIN] |  | 6.2 (≈ 19.4 µM) | 0.1 (≈ 0.313 µM) |  | 0.2 (≈ 0.626 µM) |  |  | 0.78 (≈ 2.44 µM) | 0.1 (≈ 0.313 µM) | 1 (≈ 3.13 µM) |  | 0.39 (≈ 1.22 µM) | 3.1 (≈ 9.71 µM) | 0.78 (≈ 2.44 µM) | 0.78 (≈ 2.44 µM) |  | 0.39 (≈ 1.22 µM) |  | 72 (≈ 225 µM) | 1.56 (≈ 4.89 µM) |  |
